Source: ChEMBL document CHEMBL1933001, “LDV peptidomimetics equipped with biotinylated spacer-arms: synthesis and biological evaluation on CCRF-CEM cell line” (Bioorg Med Chem Lett, 2012)
Calls of active or inactive are those of the source. No cut-off for these calls is given here.

Columns and labels:
Integrin alpha-4/beta-1 [1] = target: T1, Integrin alpha-4/beta-1 (Homo sapiens, UniProt P05556+P13612); assay: Inhibition of alpha4beta1 integrin expressed in human CCRF-CEM cells assessed as cell adhesion to fibronectin after 1 hr by fluorimetry analysis; format: cell-based
Procedure, shortened: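 Calcein-prelabelled CCRF-CEM cells (α4β1-expressing T lymphoblast-like line) were added to plates coated with fibronectin (10 µg/mL). Incubation was 1 h at 37 °C with or without increasing compound doses (1–500 µM). Adherent cells were quantified by fluorescence, and IC50 was derived from the inhibition of adhesion.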

CCRF-CEM = assay: Cytotoxicity against human CCRF-CEM cells at 200 uM after 24 hrs by propidium iodide-based flow cytometry; format: cell-based
Procedure, shortened: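 CCRF-CEM cells were incubated for 24 h with increasing amounts of compound, up to 200 µM final, then stained with propidium iodide to detect dead cells by fluorescence.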

Integrin alpha-4/beta-1 [2] = target: T1, Integrin alpha-4/beta-1; assay: Induction of adhesion of alpha4beta1 integrin expressing calcein-labelled human CCRF-CEM cells to neutravidin-coated plates at 0.1 to 10 uM pre-incubated for 2 hrs measured after 1 hr by fluorimetry; format: cell-based
Procedure, shortened: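 Neutravidin-coated plates were pre-treated with biotin-conjugated compound, then calcein-labelled CCRF-CEM cells were added. Adherent cells were quantified by calcein fluorescence. Untreated plates served as control.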

Integrin alpha-4/beta-1 [3] = target: T1, Integrin alpha-4/beta-1; assay: Binding affinity to alpha4beta1 integrin expressed human CCRF-CEM cells at 100 uM after 24 hrs by alexa-conjugated streptavidin-based microscopy; format: cell-based
Procedure, shortened: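 Fibronectin-coated plates (10 µg/mL). Adherent CCRF-CEM cells were exposed to biotin-conjugated molecules at 100 µM for 24 h and washed extensively. Alexa 568-conjugated streptavidin was then added, and extracellular fluorescence on the cell surface was imaged. Controls were not pre-treated and received only fluorescent streptavidin.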

Integrin alpha-4/beta-1 [4] = target: T1, Integrin alpha-4/beta-1; assay: Detachment of pre-adhered alpha4beta1 integrin expressed in calcein-labelled human CCRF-CEM cells from fibronectin at 1 to 500 uM after 24 to 48 hrs by MTT assay; format: cell-based
HUVEC = assay: Inhibition of fibronectin adhesion into HUVEC after 1 hr by fluorimetry analysis; format: functional, cell-based; conditions: Homo sapiens

T1 sequence (P05556 whole entry): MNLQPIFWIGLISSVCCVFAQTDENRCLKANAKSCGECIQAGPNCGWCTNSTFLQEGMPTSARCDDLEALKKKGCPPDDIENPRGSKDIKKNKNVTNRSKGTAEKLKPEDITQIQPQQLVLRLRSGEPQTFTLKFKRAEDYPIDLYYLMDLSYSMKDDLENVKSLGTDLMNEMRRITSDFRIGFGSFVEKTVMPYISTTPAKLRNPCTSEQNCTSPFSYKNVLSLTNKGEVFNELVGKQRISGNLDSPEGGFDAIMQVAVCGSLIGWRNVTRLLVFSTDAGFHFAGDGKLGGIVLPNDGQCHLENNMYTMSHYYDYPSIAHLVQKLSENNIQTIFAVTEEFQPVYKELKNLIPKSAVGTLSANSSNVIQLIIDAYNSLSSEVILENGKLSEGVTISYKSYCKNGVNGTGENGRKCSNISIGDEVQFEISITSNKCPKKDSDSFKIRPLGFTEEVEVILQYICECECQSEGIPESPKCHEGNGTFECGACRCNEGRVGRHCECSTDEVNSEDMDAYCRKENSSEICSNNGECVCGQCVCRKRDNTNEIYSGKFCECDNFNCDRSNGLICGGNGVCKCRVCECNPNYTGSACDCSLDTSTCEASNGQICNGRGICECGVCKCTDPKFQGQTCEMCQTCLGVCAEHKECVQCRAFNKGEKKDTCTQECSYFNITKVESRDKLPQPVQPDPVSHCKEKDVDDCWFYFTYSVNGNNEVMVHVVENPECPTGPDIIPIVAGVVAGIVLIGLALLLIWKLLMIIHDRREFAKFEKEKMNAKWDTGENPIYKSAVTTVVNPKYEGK
T1 sequence (P13612 whole entry): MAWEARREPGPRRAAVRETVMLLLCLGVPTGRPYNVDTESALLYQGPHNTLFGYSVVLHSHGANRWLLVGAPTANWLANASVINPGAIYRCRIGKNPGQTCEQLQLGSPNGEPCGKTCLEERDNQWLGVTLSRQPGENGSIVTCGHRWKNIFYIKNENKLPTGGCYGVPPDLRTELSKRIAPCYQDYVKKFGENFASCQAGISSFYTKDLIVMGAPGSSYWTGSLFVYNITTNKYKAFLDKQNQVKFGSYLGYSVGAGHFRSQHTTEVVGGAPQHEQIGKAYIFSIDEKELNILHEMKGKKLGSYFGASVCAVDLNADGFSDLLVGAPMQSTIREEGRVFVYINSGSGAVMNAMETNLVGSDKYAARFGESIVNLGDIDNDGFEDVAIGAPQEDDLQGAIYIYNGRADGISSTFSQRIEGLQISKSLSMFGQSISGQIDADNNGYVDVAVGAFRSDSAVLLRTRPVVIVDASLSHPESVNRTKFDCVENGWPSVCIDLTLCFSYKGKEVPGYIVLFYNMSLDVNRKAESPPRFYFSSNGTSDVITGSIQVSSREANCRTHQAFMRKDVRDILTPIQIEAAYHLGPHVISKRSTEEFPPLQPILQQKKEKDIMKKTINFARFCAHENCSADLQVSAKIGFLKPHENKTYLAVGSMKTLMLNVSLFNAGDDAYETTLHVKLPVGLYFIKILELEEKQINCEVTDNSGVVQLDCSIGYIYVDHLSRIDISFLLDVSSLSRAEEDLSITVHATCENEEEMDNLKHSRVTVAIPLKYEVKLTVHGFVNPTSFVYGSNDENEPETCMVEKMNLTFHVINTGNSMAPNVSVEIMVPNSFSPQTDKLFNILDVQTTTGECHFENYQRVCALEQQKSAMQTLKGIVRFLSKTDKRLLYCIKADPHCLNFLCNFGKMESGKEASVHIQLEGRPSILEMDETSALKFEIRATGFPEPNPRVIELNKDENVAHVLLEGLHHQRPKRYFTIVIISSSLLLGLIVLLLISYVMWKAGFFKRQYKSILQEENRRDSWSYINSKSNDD

Row | SMILES | IC50 (Integrin alpha-4/beta-1 [1]) [µM] | Activity (CCRF-CEM) | Activity (Integrin alpha-4/beta-1 [2]) | Activity (Integrin alpha-4/beta-1 [3]) | Activity (Integrin alpha-4/beta-1 [4]) | inhibition (HUVEC)
1 | Cc1cccc(C)c1NC(=O)Nc1ccc(CC(=O)NCCCCCCCCCCCCN)cc1 | 151 | – | – | – | – | –
2 | Cc1cccc(C)c1NC(=O)Nc1ccc(CC(=O)NCCCCCCCCCCCCNC(=O)CCCC[C@@H]2SC[C@@H]3NC(=O)N[C@@H]32)cc1 | 97.7 | Non-toxic | inactive | inactive | – | –
3 | Cc1cccc(C)c1NC(=O)Nc1ccc(CC(=O)Nc2ccc(OCC(=O)O)c(CCC(=O)NCCOCCOCCOCCOCCOCCN)c2)cc1 | 170 | – | – | – | inactive | –
4 | Cc1cccc(C)c1NC(=O)Nc1ccc(CC(=O)Nc2ccc(OCC(=O)O)c(CCC(=O)NCCCCCCCCCCCCN)c2)cc1 | 123 | – | – | – | Active | –
5 | Cc1cccc(C)c1NC(=O)Nc1ccc(CC(=O)N[C@@H](CC(C)C)C(=O)N[C@@H](CC(=O)O)C(=O)N[C@H](C(=O)NCCCCCCCCCCCCN)C(C)C)cc1 | 2.6 | – | – | – | – | inactive
6 | Cc1cccc(C)c1NC(=O)Nc1ccc(CC(=O)N[C@@H](CC(C)C)C(=O)N[C@@H](CC(=O)O)C(=O)N[C@H](C(=O)NCCc2ccccc2)C(C)C)cc1 | 36.3 | – | – | – | – | inactive
7 | Cc1cccc(C)c1NC(=O)Nc1ccc(CC(=O)O)cc1 | > 1000 | – | – | – | – | –
8 | Cc1cccc(C)c1NC(=O)Nc1ccc(CC(=O)Nc2ccc(OCC(=O)OC(C)(C)C)c(CCC(=O)O)c2)cc1 | 68.4 | – | – | – | – | –
9 | Cc1cccc(C)c1NC(=O)Nc1ccc(CC(=O)Nc2ccc(OCC(=O)O)c(CCC(=O)NCCCCCCCCCCCCNC(=O)CCCC[C@@H]3SC[C@@H]4NC(=O)N[C@@H]43)c2)cc1 | 14.1 | Non-toxic | Active | Active | – | –
